The values below come from ChEMBL document CHEMBL1122326, “Nonsteroidal antiinflammatory agents. 2. [(Heteroarylamino)phenyl]alkanoic acids” (J Med Chem, 1983).

Molecules are shown by their SMILES. Where only a bound is given, the exact number is not on record here.

The subject of series [1] is Mus musculus. As to the kind of experiment: ED50 value was evaluated for analgesic activity by phenylquinone -induced writhing test in mice on peroral administration. The class given is functional. Conditions: po. The gist of the method: (§1)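 Female ddN mice, 5 to 15 per dose, given drug orally in 0.5% aqueous tragacanth. Writhing was induced by ip phenylquinone (0.03%), and writhes were counted over 15 min.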

For series [2], the system named is Rattus norvegicus. In words: ED50 value was evaluated for antiinflammatory activity by carrageenan-induced rat paw edema method (CPE) on peroral administration. As to conditions: po. The format is functional. The gist of the method: (§2)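 Male Wistar rats, 5 to 10 per dose, 4 to 5 doses per drug, given orally in 0.5% aqueous tragacanth. Edema was induced by subcutaneous carrageenin into the left hind paw. A rat counted as positive at ≥25% inhibition versus vehicle at 3 h. ED50 with 95% confidence limits was calculated by Litchfield-Wilcoxon, after a screen at 80 mg/kg.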

Series [3] has as its system Mus musculus. In words: ED50 value was evaluated for analgesic activity by phenylquinone -induced writhing test in ddN strain mice on peroral administration; value ranges from 32.7-76.20. The format is functional. Conditions: po.
In series [4] the test system is Rattus norvegicus. As to the kind of experiment: Evaluated for the UD50 value by gastric ulcer assay in rats on peroral administration of dose; value ranges from 82.3-182. The format is functional, Stomach. The gist of the method: (§3)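 Male Wistar rats fasted for 24 h were given a single oral dose in 0.5% aqueous tragacanth and killed 6 h later. Stomachs were inspected macroscopically. UD50 is the dose producing ulcers in 50% of rats, taken from each compound's regression line.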

For series [5], the system named is Rattus norvegicus. In words: ED50 value was evaluated for antiinflammatory activity by carrageenan-induced rat paw edema method (CPE) on peroral administration; value may range from 39.61 to 80.81. The class given is functional. Conditions: po. The procedure, abridged:
as §2

Series [6] deals with Rattus norvegicus. As to the kind of experiment: ED50 value was evaluated for antiinflammatory activity by carrageenan-induced rat paw edema method (CPE) on peroral administration; value may range from 50.5 to 120.0. The class given is functional. As to conditions: po. The gist of the method:
as §2

For series [7], the system named is Mus musculus. In words: ED50 value was evaluated for analgesic activity by phenylquinone-induced writhing test in mice on peroral administration. Conditions: po. The format is functional. The procedure, abridged: as §1
The test system of series [8] is Rattus norvegicus. As to the kind of experiment: Evaluated for the UD50 value by gastric ulcer assay in rats on peroral administration of dose. The class given is functional, Stomach. The procedure, abridged: as §3
Series [9] in a line: Ratio between UD50 and ED50 in carrageenan paw edema was determined. The class given is functional. The procedure, abridged:
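Gastric UD50 (fasted male Wistar rats, single oral dose, stomach scored macroscopically at 6 h) was divided by oral CPE ED50 (male Wistar rats, paw carrageenin, ≥25% inhibition at 3 h, Litchfield-Wilcoxon).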

Series [10] is described as follows: Evaluated for the acute lethal toxicity in mice on peroral administration of dose; value may range from 1539 to 2362. The format is organism-based. Conditions: mouse, in vivo, po. The procedure, abridged: (§4)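 Single oral dose, in 0.5% aqueous tragacanth, given to male Std:ddY mice. LD50 was derived from mortality over 7 days.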
In series [11] the test system is Rattus norvegicus. As to the kind of experiment: ED50 value was evaluated for antiinflammatory activity by carrageenan-induced rat paw edema method (CPE) on peroral administration; value may range from 3.87 to 25.90. The class given is functional. Conditions: po. The gist of the method:
as §2

Series [12] deals with Rattus norvegicus. As to the kind of experiment: ED50 value was evaluated for antiinflammatory activity by carrageenan-induced rat paw edema method (CPE) on peroral administration; value may range from 7.05 to 37.13. The class given is functional. Conditions: po. The procedure, abridged: as §2
Series [13] concerns Mus musculus. As to the kind of experiment: ED50 value was evaluated for analgesic activity by phenylquinone -induced writhing test in mice on peroral administration; value may range from 20.6 to 66.0. As to conditions: po. The class given is functional. The gist of the method:
as §1

The subject of series [14] is Mus musculus. In words: ED50 value was evaluated for analgesic activity by phenylquinone -induced writhing test in mice on peroral administration; value may range from 35.3 to 283. The class given is functional. Conditions: po. The gist of the method:
as §1

In series [15] the test system is Rattus norvegicus. In words: ED50 value was evaluated for antiinflammatory activity by carrageenan-induced rat paw edema method (CPE) on peroral administration; value may range from 12.71 to 51.24. The format is functional. Conditions: po. The gist of the method: as §2
Series [16] in a line: Evaluated for the acute lethal toxicity in mice on peroral administration of dose; value may range from 430 to 1236. The format is organism-based. As to conditions: mouse, in vivo, po. The gist of the method:
as §4

Series [17] deals with Rattus norvegicus. In words: Evaluated for the UD50 value by gastric ulcer assay in rats on peroral administration of dose; value may range from 368-807. The class given is functional, Stomach. The gist of the method: as §3

Regarding `Cc1cc(Nc2ccc(CC(=O)O)cc2)ncn1`, the ED50 was greater than 100 mg/kg in series [1] and greater than 80 mg/kg in series [2].

On to `CC(C(=O)O)c1ccc(Nc2ccc3ccccc3n2)cc1` (stereo not drawn), for which the ED50 in series [1] is no less than 100 mg/kg; in [2], greater than 80 mg/kg.

As for `O=C(O)Cc1cccc(Nc2ccccn2)c1`, the results for the ED50 in [1] and in series [2] were no less than 100 mg/kg and greater than 80 mg/kg, respectively.

With `Cc1cccnc1Nc1ccc(C(C)C(=O)O)cc1` (stereo not drawn), the ED50 in series [1] is no less than 100 mg/kg; in series [2], no less than 80 mg/kg.

In [3], `CC(C)Cc1ccc(C(C)C(=O)O)cc1` (stereo not drawn) [IBUPROFEN] came in with an ED50 of 50 mg/kg. The UD50 in series [4] turned out to be 124.6 mg/kg.

On to `O=C(O)Cc1ccc(Nc2ccncc2)cc1`, for which the ED50 in series [2] is greater than 80 mg/kg.

Consider `CC(C(=O)O)c1ccc(Nc2ccc([N+](=O)[O-])cn2)cc1` (stereo not drawn), for which the ED50 in [1] is no less than 100 mg/kg; in [5], 56.6 mg/kg.

In the case of `CC(C(=O)O)c1cccc(Nc2ccccn2)c1` (stereo not drawn), the ED50 was greater than 100 mg/kg in series [1] and 77.9 mg/kg in [6].

Regarding `CSc1nccc(Nc2ccc(CC(=O)O)cc2)n1`, the 50% effective dose (ED50) in series [7] is greater than 100 mg/kg; in series [2], greater than 80 mg/kg.

Turning to `Cc1ccc(Nc2ccc(C(C)C(=O)O)cc2)nc1` (stereo not drawn), the ED50 in series [1] was no less than 100 mg/kg; in series [2] it was no less than 80 mg/kg.

Take `CC(C(=O)O)c1ccc(Nc2ccccn2)cc1` (stereo not drawn): the UD50 in [8] was greater than 640 mg/kg. The Ratio in series [9] is greater than 64. In [10], this molecule returned an LD50 of 1910 mg/kg. This molecule displayed a 50% effective dose (ED50) in series [11] of 10 mg/kg.

Take `Cc1cc(Nc2ccc(C(C)C(=O)O)cc2)ncn1` (stereo not drawn): the ED50 in series [1] was no less than 100 mg/kg; in series [2] it was greater than 80 mg/kg.

For the molecule `O=C(O)Cc1ccc(Nc2ccccn2)cc1`, the ED50 is 15.8 mg/kg in [12] and greater than 100 mg/kg in [1].

On to `Cc1cccc(Nc2ccc(C(C)C(=O)O)cc2)n1` (stereo not drawn), for which the figures for the ED50 in series [1] and in series [2] were greater than 100 mg/kg and greater than 80 mg/kg, respectively.

`Cc1cc(C(C)C(=O)O)ccc1Nc1ccccn1` (stereo not drawn): the values for the ED50 in series [13] and in [2] were 36.9 mg/kg and 16.8 mg/kg, respectively.

On to `Cc1ccnc(Nc2ccc(C(C)C(=O)O)cc2)c1` (stereo not drawn), for which the ED50 in series [1] is greater than 100 mg/kg; in series [2], greater than 80 mg/kg.

`CC(C(=O)O)c1ccc(Nc2ccc(Br)cn2)cc1` (stereo not drawn): the results for the ED50 in series [14] and in series [2] were 100 mg/kg and no less than 80 mg/kg, respectively.

`CC(C(=O)O)c1ccc(Nc2ccncc2)cc1` (stereo not drawn): the figures for the ED50 in series [1] and in series [2] were no less than 100 mg/kg and greater than 80 mg/kg, respectively.

Regarding `CC(C(=O)O)c1ccc(Nc2ccccc2)cc1` (stereo not drawn), the ED50 in series [15] is 25.5 mg/kg; in series [1], greater than 100 mg/kg.

For the molecule `CC(C(=O)O)c1ccc(Nc2ccc(Cl)cn2)cc1` (stereo not drawn), the values for the ED50 in series [1] and in series [2] were no less than 100 mg/kg and no less than 80 mg/kg, respectively.

Regarding `O=C(O)Cc1ccc(Nc2ccc3ccccc3n2)cc1`, the results for the ED50 in series [1] and in series [2] were no less than 100 mg/kg and greater than 80 mg/kg, respectively.

As to `CC(C(=O)O)c1ccc(Nc2ccccn2)cc1Cl` (stereo not drawn), the values for the ED50 in series [1] and in series [2] were no less than 100 mg/kg and no less than 80 mg/kg, respectively.

Turning to `CC(C(=O)O)c1ccc(Nc2ccccn2)c(Cl)c1` (stereo not drawn), the Ratio in [9] was 41.6. The LD50 in series [16] came out at 729 mg/kg. The molecule further had a UD50 in [17] of 545 mg/kg.
